Read-outs that look alike come from different tables or passages of the source.
Columns and labels:
[1] = test system: HCT-116 (colon cancer); test: MTT cytotoxicity assay, HCT-116 colon cancer cells; format: cell-based, human; conditions: read-out: IC50 against HCT-116
Outline: (§1)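 Cells (HCT116 or normal dermal fibroblasts) were obtained from ATCC, seeded per doubling time, and grown in RPMI at 37 °C, humidified 5% CO₂. After 48 h exposure to increasing test compound concentrations, MTT at 5 mg ml⁻¹ working concentration was added for 3 h in the dark, followed by DMSO solubilisation with shaking. OD was read at 570/630 nm, viability expressed as treated/untreated × 100, and IC50 ±SD reported from duplicate wells, ≥3 independent runs.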

[2] = test system: normal dermal fibroblast cells; test: MTT cytotoxicity assay, normal fibroblasts; format: cell-based; conditions: 48 h, read-out: IC50 against normal fibroblasts
Outline: as §1

[3] = test system: A549 (lung cancer); test: MTT cytotoxicity assay, A549 lung cancer cells; format: cell-based, human; conditions: for IC50: read-out: IC50 against A549; for lipophilic efficiency (LLE): from cytotoxicity IC50 at A549, DataWarrior
Outline: (§2)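 Cells from ATCC, seeded at densities set by doubling time and kept in RPMI at 37 °C, 5% CO₂. They were exposed to increasing concentrations for 48 h. MTT at 5 mg ml⁻¹ working concentration was added for 3 h in the dark, and crystals were dissolved in DMSO. […] LLE was estimated from these IC50 values and compound physicochemical properties.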

[4] = test system: T47-D (breast cancer); test: MTT cytotoxicity assay, T47-D breast cancer cells; format: cell-based, human; conditions: for IC50: read-out: IC50 against T47-D, MTT, 48 h treatment, ±SD, n = 9; for lipophilic efficiency (LLE): from cytotoxicity IC50 at T47-D (printed H47-D), DataWarrior
Outline: as §2

[5] = test system: A549 cell migration; test: Wound healing; format: cell-based, human; conditions: A549 cells, 24 h, control 0%; for inhibition of cell migration at IC50: compound at IC50 concentration; for inhibition of cell migration at Sub IC50: compound at sub-IC50 concentration
Outline: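 A549 cells were seeded at 35 000 per culture insert and grown 24 h. Proliferation was blocked with 10 μg ml⁻¹ mitomycin C for 2 h, then cells were washed three times. Cells were exposed to two test concentrations (full and sub-level) and the wound imaged at 0 and 24 h. Wound width was measured, and migration inhibition expressed against the untreated control (0%).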

[6] = molecular target: EGFR kinase (Homo sapiens, UniProt P00533); test: EGFR kinase inhibition; format: biochemical; conditions: three independent replicates
[7] = MTT, 48 h treatment, ±SD, n = 9

EGFR kinase, sequence (P00533 25-1210): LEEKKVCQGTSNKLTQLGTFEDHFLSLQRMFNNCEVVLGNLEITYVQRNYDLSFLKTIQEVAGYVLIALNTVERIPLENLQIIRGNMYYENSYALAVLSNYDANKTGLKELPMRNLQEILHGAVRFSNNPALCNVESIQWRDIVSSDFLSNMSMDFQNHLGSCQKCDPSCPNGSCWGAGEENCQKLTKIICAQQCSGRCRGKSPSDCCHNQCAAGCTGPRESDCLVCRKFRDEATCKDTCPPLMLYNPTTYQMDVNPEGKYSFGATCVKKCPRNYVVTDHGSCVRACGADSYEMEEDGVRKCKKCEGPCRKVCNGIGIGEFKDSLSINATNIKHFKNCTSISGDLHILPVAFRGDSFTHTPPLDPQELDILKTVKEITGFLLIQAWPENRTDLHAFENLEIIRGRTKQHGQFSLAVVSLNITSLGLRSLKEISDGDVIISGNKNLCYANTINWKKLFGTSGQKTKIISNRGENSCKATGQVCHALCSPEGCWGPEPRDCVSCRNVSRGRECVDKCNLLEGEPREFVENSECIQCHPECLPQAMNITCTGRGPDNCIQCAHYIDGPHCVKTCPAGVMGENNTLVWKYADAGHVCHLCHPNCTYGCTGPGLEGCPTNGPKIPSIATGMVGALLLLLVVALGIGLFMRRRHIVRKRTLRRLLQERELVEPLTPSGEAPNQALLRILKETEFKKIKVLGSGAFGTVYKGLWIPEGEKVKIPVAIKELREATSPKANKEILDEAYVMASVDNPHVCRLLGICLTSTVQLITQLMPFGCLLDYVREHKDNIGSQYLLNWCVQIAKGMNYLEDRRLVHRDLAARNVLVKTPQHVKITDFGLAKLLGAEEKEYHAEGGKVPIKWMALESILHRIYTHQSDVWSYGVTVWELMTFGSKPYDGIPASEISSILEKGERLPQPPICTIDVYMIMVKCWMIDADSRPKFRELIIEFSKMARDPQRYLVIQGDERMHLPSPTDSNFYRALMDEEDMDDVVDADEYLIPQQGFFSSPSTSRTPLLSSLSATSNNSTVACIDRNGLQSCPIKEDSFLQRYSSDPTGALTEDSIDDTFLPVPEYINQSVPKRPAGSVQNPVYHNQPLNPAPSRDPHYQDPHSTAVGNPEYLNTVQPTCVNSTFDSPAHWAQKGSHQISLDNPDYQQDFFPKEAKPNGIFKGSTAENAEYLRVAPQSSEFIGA

| Compound | IC50 [2] | IC50 ([3]; Homo sapiens, A549, 48 h) | IC50 ([1]; Homo sapiens, HCT-116, 48 h) | also measured |
| --- | --- | --- | --- | --- |
| O=c1[nH]cc(F)c(=O)[nH]1 [5-FU, reference compound] | – | – | – | IC50 [1, 7]: 11 ± 0.7 µM |
| C#CCOc1ccc(/C=N\NC(=O)c2ccccc2)cc1 [7a, (Z)-N′-(4-(prop-2-yn-1-yloxy)benzylidene)benzohydrazide] | > 500 µM | 200 ± 4 µM | 237 ± 6 µM | – |
| C#CCOc1ccc(/C=N\Nc2ccc([N+](=O)[O-])cc2[N+](=O)[O-])cc1 [7c, (Z)-1-(2,4-dinitrophenyl)-2-(4-(prop-2-yn-1-yloxy)benzylidene)hydrazine] | > 500 µM | 156 ± 4 µM | 209 ± 5 µM | – |
| C#CCOc1ccc(/C=N\NC(N)=S)cc1 [7d, (Z)-2-(4-(prop-2-yn-1-yloxy)benzylidene)hydrazine-1-carbothioamide] | > 500 µM | 128 ± 5 µM | 261 ± 6 µM | – |
| O=C(Cn1cc(COc2ccc(/C=N/NC(=O)c3ccccc3)cc2)nn1)Nc1nc2ccccc2s1 [8a, (E)-N-(benzo[d]thiazol-2-yl)-2-(4-((4-((2-benzoylhydrazono)-methyl)phenoxy)methyl)-1H-1,2,3-triazol-1-yl)acetamide] | > 500 µM | 18 ± 1 µM | 84 ± 3 µM | IC50 [4]: 17 ± 1 µM; inhibition of cell migration at IC50 [5]: 92.4%; inhibition of cell migration at Sub IC50 [5]: 44.8%; % of EGFR inhibition [6]: 98.5 ± 3.1% |
| Cc1ccc2nc(NC(=O)Cn3cc(COc4ccc(/C=N/NC(=O)c5ccccc5)cc4)nn3)sc2c1 [8b, (E)-2-(4-((4-((2-benzoylhydrazono)methyl)phenoxy)methyl)-1H-1,2,3-triazol-1-yl)-N-(6-methylbenzo[d]thiazol-2-yl)acetamide] | > 500 µM | 21 ± 1 µM | 94 ± 1 µM | IC50 [4]: 13 ± 1 µM; inhibition of cell migration at IC50 [5]: 78.9%; inhibition of cell migration at Sub IC50 [5]: 49.8%; % of EGFR inhibition [6]: 96.8 ± 2.1% |
| CS(=O)(=O)c1ccc2nc(NC(=O)Cn3cc(COc4ccc(/C=N/NC(=O)c5ccccc5)cc4)nn3)sc2c1 [8c, (E)-2-(4-((4-((2-benzoylhydrazono)methyl)phenoxy)methyl)-1H-1,2,3-triazol-1-yl)-N-(6-(methylsulfonyl)benzo[d]thiazol-2-yl)acetamide] | > 500 µM | 25 ± 1 µM | 48 ± 2 µM | lipophilic efficiency (LLE) [3]: 1.84; lipophilic efficiency (LLE) [4]: 1.93; % of EGFR inhibition [6]: 92.3 ± 3.1% |
| O=C(Cn1cc(COc2ccc(/C=N/NC(=O)c3ccncc3)cc2)nn1)Nc1nc2ccccc2s1 [8d, (E)-N-(benzo[d]thiazol-2-yl)-2-(4-((4-((2-isonicotinoylhydrazono)methyl)phenoxy)methyl)-1H-1,2,3-triazol-1-yl)acetamide] | > 500 µM | 38 ± 2 µM | 100 ± 2 µM | – |
| Cc1ccc2nc(NC(=O)Cn3cc(COc4ccc(/C=N/NC(=O)c5ccncc5)cc4)nn3)sc2c1 [8e, (E)-2-(4-((4-((2-isonicotinoylhydrazono)methyl)phenoxy)methyl)-1H-1,2,3-triazol-1-yl)-N-(6-methylbenzo[d]thiazol-2-yl)acetamide] | > 500 µM | 92 ± 2 µM | 207 ± 5 µM | – |
| CS(=O)(=O)c1ccc2nc(NC(=O)Cn3cc(COc4ccc(/C=N/NC(=O)c5ccncc5)cc4)nn3)sc2c1 [8f, (E)-2-(4-((4-((2-isonicotinoylhydrazono)methyl)phenoxy)methyl)-1H-1,2,3-triazol-1-yl)-N-(6-(methylsulfonyl)benzo[d]thiazol-2-yl)acetamide] | > 500 µM | 38 ± 2 µM | 149 ± 3 µM | lipophilic efficiency (LLE) [3]: 2.66; lipophilic efficiency (LLE) [4]: 2.58 |
| O=C(Cn1cc(COc2ccc(/C=N\Nc3ccc([N+](=O)[O-])cc3[N+](=O)[O-])cc2)nn1)Nc1nc2ccccc2s1 [8g, (Z)-N-(benzo[d]thiazol-2-yl)-2-(4-((4-((2-(2,4-dinitrophenyl)hydrazono)methyl)phenoxy)methyl)-1H-1,2,3-triazol-1-yl)acetamide] | > 500 µM | 103 ± 5 µM | 109 ± 3 µM | – |
| CS(=O)(=O)c1ccc2nc(NC(=O)Cn3cc(COc4ccc(/C=N\Nc5ccc([N+](=O)[O-])cc5[N+](=O)[O-])cc4)nn3)sc2c1 [8i, (Z)-2-(4-((4-((2-(2,4-dinitrophenyl)hydrazono)methyl)phenoxy)methyl)-1H-1,2,3-triazol-1-yl)-N-(6-(methylsulfonyl)benzo[d]thiazol-2-yl)acetamide] | > 500 µM | 89 ± 4 µM | 162 ± 5 µM | lipophilic efficiency (LLE) [3]: 1.50; lipophilic efficiency (LLE) [4]: 1.52 |
| NC(=S)N/N=C\c1ccc(OCc2cn(CC(=O)Nc3nc4ccccc4s3)nn2)cc1 [8j, (Z)-N-(benzo[d]thiazol-2-yl)-2-(4-((4-((2-carbamothioylhydrazono)methyl)phenoxy)methyl)-1H-1,2,3-triazol-1-yl)acetamide] | > 500 µM | 63 ± 2 µM | 190 ± 4 µM | lipophilic efficiency (LLE) [3]: 1.82; lipophilic efficiency (LLE) [4]: 1.81 |
| Cc1ccc2nc(NC(=O)Cn3cc(COc4ccc(/C=N\NC(N)=S)cc4)nn3)sc2c1 [8k, (Z)-2-(4-((4-((2-carbamothioylhydrazono)methyl)phenoxy)methyl)-1H-1,2,3-triazol-1-yl)-N-(6-methylbenzo[d]thiazol-2-yl)acetamide] | > 500 µM | 138 ± 4 µM | 170 ± 7 µM | – |
| CS(=O)(=O)c1ccc2nc(NC(=O)Cn3cc(COc4ccc(/C=N\NC(N)=S)cc4)nn3)sc2c1 [8l, (Z)-2-(4-((4-((2-carbamothioylhydrazono)methyl)phenoxy)methyl)-1H-1,2,3-triazol-1-yl)-N-(6-(methylsulfonyl)benzo[d]thiazol-2-yl)acetamide] | > 500 µM | 142 ± 3 µM | 180 ± 4 µM | – |
| N.N.[Cl][Pt][Cl] [Cisplatin, reference compound] | – | – | – | IC50 [3, 7]: 22 ± 1 µM |
